Measured values reported in ChEMBL document CHEMBL1140780, “The expedient synthesis of 1,5-benzothiazepines as a family of cytotoxic drugs” (Bioorg Med Chem Lett, 2008).

Tests used:
[1] = system: HL-60; experiment: Photocytotoxicity against human HL60 cells irradiated with 1.25 J cm^-2 ultraviolet radiation after 72 hrs by MTT assay; format: functional; conditions: HL-60, light or radiation study
Method in brief: (§1)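 Culture media, each with penicillin G, streptomycin and 10% FBS: HL-60 in RPMI-1640, NCTC 2544 in DMEM, LoVo in Ham's F12. Seeding was 8 × 10³ HL-60 or 5 × 10³ NCTC 2544/LoVo cells per well, 18 h at 37 °C. Drug in DMSO diluted with HBSS pH 7.2 was added for 30 min at 37 °C, then UVA applied (dose measured at 365 nm). Medium was replaced, 72 h incubation, MTT read-out. GI50 is the concentration giving 50% growth inhibition.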

[2] = system: HL-60; experiment: Photocytotoxicity against human HL60 cells irradiated with 2.5 J cm^-2 ultraviolet radiation after 72 hrs by MTT assay; format: functional; conditions: HL-60, light or radiation study; method in brief: as §1
[3] = Photocytotoxicity against human NCTC 2544 cells irradiated with 1.25 J cm^-2 ultraviolet radiation after 72 hrs by MTT assay; format: cell-based; method in brief: as §1
[4] = Photocytotoxicity against human NCTC 2544 cells irradiated with 2.5 J cm^-2 ultraviolet radiation after 72 hrs by MTT assay; format: cell-based; method in brief: as §1
[5] = system: LoVo; experiment: Photocytotoxicity against human LoVo cells irradiated with 1.25 J cm^-2 ultraviolet radiation after 72 hrs by MTT assay; format: functional; conditions: light or radiation study; method in brief: as §1
[6] = system: LoVo; experiment: Photocytotoxicity against human LoVo cells irradiated with 2.5 J cm^-2 ultraviolet radiation after 72 hrs by MTT assay; format: functional; conditions: light or radiation study; method in brief: as §1

COc1ccc2c(c1)SC(C(=O)O)CC(c1ccc(F)cc1C)=N2 (stereo not given)
GI50 [1]: > 10 µM
GI50 [2]: 10 µM

Cc1cc(F)ccc1C1=Nc2ccc(Cl)cc2SC(C(=O)O)C1 (stereo not given)
GI50 [1]: > 10 µM
GI50 [2]: 6.8 µM

Cc1cc(F)ccc1C1=Nc2c(Br)cccc2SC(C(=O)O)C1 (stereo not given)
GI50 [1]: 2.5 µM
GI50 [2]: 0.9 µM
GI50 at 72 h [3]: > 20 µM
GI50 at 72 h [4]: > 20 µM
GI50 [5]: > 20 µM
GI50 [6]: 13.2 µM

Cc1cc(F)ccc1C1=Nc2c(Cl)cccc2SC(C(=O)O)C1 (stereo not given)
GI50 [1]: > 10 µM
GI50 [2]: 6.9 µM
GI50 at 72 h [3]: > 20 µM
GI50 at 72 h [4]: 6.9 µM
GI50 [5]: 16.8 µM
GI50 [6]: 9.8 µM

Cc1ccc2c(c1)SC(C(=O)O)CC(c1ccc(F)cc1C)=N2 (stereo not given)
GI50 [1]: > 10 µM
GI50 [2]: 10 µM

Cc1cc(F)ccc1C1=Nc2c(F)cccc2SC(C(=O)O)C1 (stereo not given)
GI50 [1]: 6.6 µM
GI50 [2]: 0.8 µM
GI50 at 72 h [3]: 7 µM
GI50 at 72 h [4]: 2.6 µM
GI50 [5]: 3.8 µM
GI50 [6]: 1.94 µM

COc1cccc2c1C(=O)c1c(O)c3c(c(O)c1C2=O)C[C@@](O)(C(=O)CO)C[C@@H]3O[C@H]1C[C@H](N)[C@H](O)[C@H](C)O1 [DOXORUBICIN]
GI50 [1]: 2.36 µM
GI50 [2]: 1.45 µM
GI50 at 72 h [3]: 3.04 µM
GI50 at 72 h [4]: 1.32 µM
GI50 [5]: 8.54 µM
GI50 [6]: 5.48 µM
